Assay outcomes: PubChem, Johns Hopkins Ion Channel Center
Sampled rows, rich in hits. Any-hit rate of the full collection: about 3.5%.
RGS4 act = potentiators or activators of RGS4; HEK293 M3R/inducible RGS4, carbachol calcium flux Fluo4; stronger effect = lower value; B-score at 10 µM; actives 0.92% (n = 310,000); AID 463111;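 active = B-score of the integrated calcium signal more than 4 SD below the library mean, with starting fluorescence not abnormally high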;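 note: negative B-score means reduced calcium response which marks RGS4 activation or potentiation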
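Reagent: ECmax carbachol challenge; Test system: M3R-expressing HEK293 line, RGS4 induced by doxycycline; Schedule: overnight RGS4 induction, 30 min dye load 37 °C, 20 min compound RT; Detection: calcium dye Fluo4 fluorescence; Read-out: Agonist-evoked peak-minus-minimum fluorescence over baseline, integrated ratio, B score.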
MrgX1 antag = antagonists of human MrgX1 receptor; actives 1.3% (n = 310,000); MRGX1-HEK293 calcium flux, Fluo-4, BAM8-22 antagonism; stronger effect = lower value; B-score at 10 µM;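 active = calcium-response B-score plate-corrected more than 3 library SD below zero, starting fluorescence within 5 deviations, no agonist response on first addition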;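 note: peak minus trough fluorescence over baseline after final BAM8-22 challenge near maximal dose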
Target sequence (Q96LB2 whole entry, looked up): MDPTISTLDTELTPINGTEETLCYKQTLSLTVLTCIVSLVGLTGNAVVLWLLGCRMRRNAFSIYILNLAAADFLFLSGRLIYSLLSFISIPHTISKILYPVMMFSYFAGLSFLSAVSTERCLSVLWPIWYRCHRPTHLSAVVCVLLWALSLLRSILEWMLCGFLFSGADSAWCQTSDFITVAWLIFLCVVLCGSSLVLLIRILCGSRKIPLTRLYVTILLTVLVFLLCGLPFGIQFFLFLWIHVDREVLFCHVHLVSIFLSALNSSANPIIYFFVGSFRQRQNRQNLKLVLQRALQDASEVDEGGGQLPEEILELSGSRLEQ
MrgX1 PAM = allosterically activates human MrgX1 receptor signaling | actives 0.63% (n = 310,000) | MrgX1-HEK293, Fluo-4 calcium flux, FDSS; stronger effect = higher value | AID 588675 | Q96LB2 | B-score at 10 µM;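 active = plate-corrected calcium response at least 3 library SD above typical, normal starting fluorescence, not activating the receptor alone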;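 note: compound read alongside a low EC10 to EC30 dose of BAM8-22 agonist; peak minus trough fluorescence over baseline measured at the second addition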
MrgX1 agonist = activates human MrgX1 receptor signaling; B-score at 10 µM; AID 588627; MrgX1-HEK293 cells, Fluo-4 calcium fluorescence, agonist mode; stronger effect = higher value; Q96LB2; actives 0.44% (n = 310,000);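 active = calcium response B-score plate-corrected fluorescence ratio at least 3 library SD, with starting fluorescence B-score inside 5 SD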
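Test system: HEK293 cells stably expressing human MrgX1 receptor; Input: fifteen thousand cells per well; Dosing: compound delivered in addition one of three; Schedule: overnight seeding, then 1 h dark dye loading; Technique: Fluo-4 NW calcium fluorescence; Measure: B-scored fluorescence response ratio; Controls: positive and negative controls per plate.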
RGS4 inh = human RGS4 inhibition; P49798; HEK293 M3R/RGS4 inducible, Fluo-4 calcium flux; stronger effect = higher value; triggered by carbachol at its EC20; B-score at 10 µM; actives 0.45% (n = 310,000); AID 463165;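 active = B-score, a plate-corrected calcium signal, over three deviations above library mean, with baseline fluorescence within five deviations of library mean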;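 note: RGS4 expression induced by doxycycline in cells with stable M3 receptor; B-score is computed from the integrated fluorescence ratio over baseline after carbachol; higher B-score means a larger calcium signal and so more RGS4 inhibition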
Target sequence (P49798 whole entry, looked up): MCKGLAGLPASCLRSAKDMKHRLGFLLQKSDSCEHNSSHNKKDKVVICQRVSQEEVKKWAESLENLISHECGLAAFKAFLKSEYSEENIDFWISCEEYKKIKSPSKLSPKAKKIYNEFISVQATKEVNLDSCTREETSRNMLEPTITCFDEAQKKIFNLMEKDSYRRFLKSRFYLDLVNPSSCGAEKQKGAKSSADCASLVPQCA
MrgX1 ag confirm = reconfirmed activator of human MrgX1 receptor signaling; actives 78% (n = 600); shares compounds with MrgX1 agonist; MrgX1-HEK293, Fluo-4 calcium fluorescence, FDSS; activation, % at 10 µM;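 active = calcium signal rise, corrected for plate position, at least 3 library SD high, with starting brightness within 5 such deviations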
HEK293 Ca flux = activity in parental HEK293 cells lacking MrgX1. shares compounds with MrgX1 antag. Fluo-4 calcium fluorescence, FDSS. fluorescence ratio F(max-min)/F0 at 10 µM. actives 2% (n = 4,000);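 active = duplicate-averaged calcium fluorescence ratio at least three times the standard deviation of buffer wells, a nonspecific response in parental cells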
HEK293 Ca counter = counter-screen for MrgX1 allosteric activators: effect in parental HEK293 cells. shares compounds with MrgX1 antag. parental HEK293 calcium flux, Fluo-4 fluorescence ratio; stronger effect = higher value. fluorescence ratio F(max-min)/F0 at 10 µM. actives 0.4% (n = 4,000). AID 624114;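 active = calcium fluorescence ratio, averaged over duplicates, at least 3 SD of the buffer-well ratio, meaning a nonspecific response in receptor-free cells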;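 note: untransfected parental HEK293 lacking MrgX1 used as counterscreen for MrgX1 allosteric activators; fluorescence change taken during the second addition on a kinetic imager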
HEK293 Ca cntr2 = activity in parental HEK293 cells lacking MrgX1 receptor; shares compounds with MrgX1 antag; Fluo-4 calcium fluorescence (FDSS); stronger effect = higher value; fluorescence ratio F(max-min)/F0 at 10 µM; actives 8.7% (n = 4,000);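 active = calcium fluorescence ratio at least three times the spread of buffer wells, meaning a non-specific response in parental cells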
Of the large screens only hits and unclear results are named; the others gave an inactive call (follow-up assays come after a bar, where shown).

COc1c(-c2ccc(O)cc2)oc2cc(O)cc(O)c2c1=O	none (no result: RGS4 act, RGS4 inh)
O=C(CN1C(=O)NC(Cc2c[nH]c3ccccc23)C1=O)NCCc1ccc(F)cc1 (stereo unspecified)	none
COc1cccc(-c2c(C(=O)N/N=C/c3sccc3C)nnn2-c2nonc2N)c1	none
CCOC(=O)CSc1nc(-c2ccncc2)ccc1C#N	MrgX1 agonist 29 | MrgX1 ag confirm 150% | HEK293 Ca flux inactive | HEK293 Ca counter inactive | HEK293 Ca cntr2 inactive
Cc1nnc2ccc(-c3ccc(NS(=O)(=O)c4ccccc4F)cc3)nn12	none
COc1ccc(NC2=C(Cl)C(=O)N(c3ccccc3)C2=O)c(OC)c1	none
O=C(Nc1ccc2oc(-c3ccccc3Cl)nc2c1)c1ncn[nH]1	MrgX1 agonist 55.1 | MrgX1 ag confirm inactive | HEK293 Ca flux inactive | HEK293 Ca counter inactive | HEK293 Ca cntr2 inactive
O=C(CCn1c(=O)oc2ccccc21)Nc1cccc(Br)c1	none
O=C1NC(=Nc2ccccc2Cl)S/C1=C\c1cc([N+](=O)[O-])ccc1O	none
Cc1ccc(-c2ccc(CCC(=O)O)n2Cc2ccco2)cc1	MrgX1 agonist 31 | MrgX1 ag confirm 129% | HEK293 Ca flux inactive | HEK293 Ca counter inactive | HEK293 Ca cntr2 inactive
CCOC(=O)CC(=O)CSc1nc2ccc(C)cc2cc1C#N	MrgX1 agonist 54 (no result: RGS4 act, RGS4 inh) | MrgX1 ag confirm 367% | HEK293 Ca flux inactive | HEK293 Ca counter inactive | HEK293 Ca cntr2 75
OC(CN1CCN(c2ccccn2)CC1)Cn1c2ccc(Cl)cc2c2cc(Cl)ccc21 (stereo unspecified)	none
O=C(NNC(=S)Nc1ccc(F)cc1F)c1ccco1	none
Cc1cc(C(C)(C)C)c(O)c(C(C)(C)C)c1	none
c1ccc(CNc2ncnc3sc4c(c23)CCC4)nc1	none
COc1ccc(-c2[nH]c(-c3ccccc3)nc2SCC(=O)NC2CCCC2)cc1	MrgX1 agonist 29 | MrgX1 ag confirm 208% | HEK293 Ca flux inactive | HEK293 Ca counter inactive | HEK293 Ca cntr2 46
CO/N=C/NC(=O)C1=NOC(CNc2ncc(C(F)(F)F)cc2Cl)C1 (stereo unspecified)	none
CCCCS(=O)(=O)Nc1ccc2c(c1)ncn2C1CCCCC1	MrgX1 agonist 35 | MrgX1 ag confirm 214% | HEK293 Ca flux inactive | HEK293 Ca counter inactive | HEK293 Ca cntr2 51
CC(C)/C=C1\CC/C(=C\c2ccc(N(C)C)cc2)C1=O	MrgX1 agonist 101 | MrgX1 ag confirm inactive | HEK293 Ca flux 0.015 | HEK293 Ca counter inactive | HEK293 Ca cntr2 141
CCN1CCc2c(sc(NC(=O)c3ccc4ccccc4c3)c2C(N)=O)C1	MrgX1 agonist 44 | MrgX1 ag confirm inactive | HEK293 Ca flux inactive | HEK293 Ca counter inactive | HEK293 Ca cntr2 inactive
OCCN(CC#CC(O)(c1ccccc1)C1CCCCC1)CCO (stereo unspecified)	none
COc1cc(F)ccc1CN1CCC(n2nccc2NC(=O)C2CCOC2)CC1 (stereo unspecified)	none
O=C(Nc1ccccc1)Nc1ccc2ccccc2c1	MrgX1 agonist 34 | MrgX1 ag confirm inactive | HEK293 Ca flux inactive | HEK293 Ca counter inactive | HEK293 Ca cntr2 inactive
Cc1ccc(S(=O)(=O)N(C)C)cc1NC(=S)N(C)C1CCN(C)CC1	none
Cc1cccc(CCN2C(Nc3ccccc3)=NC[C@@H]2CC(C)C)c1	MrgX1 agonist 114 (no result: RGS4 act, RGS4 inh) | MrgX1 ag confirm 586% | HEK293 Ca flux inactive | HEK293 Ca counter inactive | HEK293 Ca cntr2 101
COc1cc(SC)ccc1C(=O)Nc1ccc(Cl)cn1	MrgX1 agonist 40 | MrgX1 ag confirm inactive | HEK293 Ca flux inactive | HEK293 Ca counter inactive | HEK293 Ca cntr2 inactive
Cc1ccc(NC(=O)CN2C(=O)S/C(=C/c3ccc(-c4cc(C(=O)O)ccc4C)o3)C2=O)cc1C	none
NC(=Nc1ccc(Cl)cc1)c1ccccc1	MrgX1 agonist 89.9 | MrgX1 ag confirm 279.9% | HEK293 Ca flux inactive | HEK293 Ca counter inactive | HEK293 Ca cntr2 54.7
Cc1ccc(CSCC(=O)Nc2cc(S(=O)(=O)N3CCOCC3)ccc2OC(C)C)cc1	none
CC1(C)CC(=O)C(C(C2=C(O)CC(C)(C)CC2=O)c2ccc(Cl)c([N+](=O)[O-])c2)C(=O)C1 (stereo unspecified)	MrgX1 agonist 91 | MrgX1 ag confirm inactive | HEK293 Ca flux inactive | HEK293 Ca counter inactive | HEK293 Ca cntr2 inactive
CC(C)(C)c1ccc(OCC(=O)Nc2ccc(C(=O)Nc3ccccc3C(=O)O)cc2)cc1	none
O=C(Cc1ccsc1)Nc1ccc(Cl)cc1Cl	none
O=C(O)c1ccccc1NS(=O)(=O)c1cccc(C(F)(F)F)c1	none
O=C(Nc1nnc(-c2ccc(F)cc2)o1)c1cc(Cl)sc1Cl	MrgX1 agonist 114 | MrgX1 ag confirm 526.6% | HEK293 Ca flux inactive | HEK293 Ca counter inactive | HEK293 Ca cntr2 100
CCSc1nc2c(c(=O)n(C)c(=O)n2C)n1Cc1ccc(Cl)cc1	none
CCCCN1C(=O)C(NC(C)=O)c2cc(Br)ccc21 (stereo unspecified)	none
Cc1cccc2c1Sc1ccccc1CC2=O	MrgX1 agonist 33 | MrgX1 ag confirm 113% | HEK293 Ca flux inactive | HEK293 Ca counter inactive | HEK293 Ca cntr2 inactive
COc1ccc(/C=C2\C(=O)ON=C2c2ccccc2)cc1	none
Nc1nc2ccc(S(=O)(=O)N3CCCCC3)cc2s1	MrgX1 agonist 43 | MrgX1 ag confirm 256% | HEK293 Ca flux inactive | HEK293 Ca counter inactive | HEK293 Ca cntr2 53
COC(=O)C1=NN(C(=O)c2ccccc2)C(C)(O)C1 (stereo unspecified)	none
CN(C)c1cccc(C(=O)N2CCCC(CCC(=O)NCc3ccccc3F)C2)c1 (stereo unspecified)	none
O=C(Nc1nnc(-c2ccccc2)o1)c1cc(Cl)sc1Cl	MrgX1 agonist 43.1 | MrgX1 ag confirm 442.3% | HEK293 Ca flux inactive | HEK293 Ca counter inactive | HEK293 Ca cntr2 88.1
CCn1cc(C(=O)O)c(=O)c2cnc(N3CCN(C(=S)Nc4ccccc4Cl)CC3)nc21	none
c1ccc2c(c1)NC1(CCCC1)n1c-2nc2ccccc21	MrgX1 agonist 29 | MrgX1 ag confirm 144% | HEK293 Ca flux inactive | HEK293 Ca counter inactive | HEK293 Ca cntr2 inactive
COc1cc2c(cc1OC)C(c1ccccc1C(F)(F)F)CC(=O)N2 (stereo unspecified)	MrgX1 agonist 29 | MrgX1 ag confirm inactive | HEK293 Ca flux inactive | HEK293 Ca counter inactive | HEK293 Ca cntr2 inactive
O=C(NC(=S)NNC(=O)c1ccccc1O)c1ccccc1	MrgX1 agonist 93.1 | MrgX1 ag confirm 478.5% | HEK293 Ca flux inactive | HEK293 Ca counter inactive | HEK293 Ca cntr2 85.5
